Results reported in ChEMBL document CHEMBL1157279, “8-methyl-pyridoxatin: A novel N-hydroxy pyridone from fungus OS-F61800 that induces erythropoietin in human cells” (1999).
Calls of active or inactive are those of the source. The rule behind the calls is not given here.

Tests used:
Hep 3B2 [1] = assay: Induction of erythropoietin gene expression in human Hep3B cells assessed as concentration resulting in maximum fold induction by luciferase reporter assay relative to control; format: functional
Procedure, shortened: (§1)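 Hep3B epo-3 cells carrying an EPO-luciferase reporter; compounds tested at 0.1 to 30 µM, in triplicate in at least three experiments. Read-out is the ratio of light units with compound to a 0.5% DMSO vehicle control. TIR5x is the concentration giving fivefold induction; TIRmax is the minimum concentration giving maximum-fold induction. 10 µM CoCl2 served as positive control.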

Hep 3B2 [2] = assay: Induction of erythropoietin gene expression in human Hep3B cells assessed as concentration resulting in five fold induction by luciferase reporter assay relative to control; format: functional; procedure, shortened: as §1
Hep 3B2 [3] = assay: Induction of erythropoietin protein expression in human Hep3B cells assessed per ml of protein at 10 uM by ELISA relative to control; format: functional
Procedure, shortened: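 Hep3B epo-3 cells incubated 24 h with compound at a single 10 µM; native EPO secreted into culture measured by human EPO ELISA kit, in mU/mL culture, against a 0.5% DMSO vehicle control; 10 µM CoCl2 as positive control.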

[4] = Cytotoxicity against human Hep3B cells after 48 hrs by MTT assay; format: functional, Hep 3B2
Procedure, shortened: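 Hep3B epo-3 cells, 48 h exposure, standard MTT assay; value is concentration giving 90% inhibition (IC90).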

| SMILES | Activity (Hep 3B2 [1]) | Activity (Hep 3B2 [2]) | Activity (Hep 3B2 [3]) | IC90 [4] |
| --- | --- | --- | --- | --- |
| C=C[C@]1(C)C[C@H](C)C[C@H](C)[C@H]1c1c(OC)ccn(OC)c1=O | inactive | inactive | – | – |
| C=C[C@]1(C)C[C@H](C)C[C@H](C)[C@H]1c1c(O)ccn(O)c1=O | 0.7 µM | 0.3 µM | 120 mU/mL | > 20 µM |
| Cc1cc(C2CCCCC2)n(O)c(=O)c1.NCCO [CICLOPIROX OLAMINE] | 15 µM | 3 µM | 99 mU/mL | > 20 µM |
